Converted amounts (≈) assume the structure as drawn.
Columns and labels:
[1] = WHO-TDR: Cytotoxicity; assay type: toxicity, cell-based; conditions: human, MRC5 cells
Plasmodium falciparum K1 = assay: WHO-TDR: Malaria; assay type: functional, organism-based, Homo sapiens; conditions: Erythrocyte
In short: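 This whole-organism screen covered 10,000 drug-likeness-filtered and reactive-group-filtered compounds from Life Chemicals. The target was the Plasmodium falciparum K1 strain in human red blood cells, and the readout was antiplasmodial IC50.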

Trypanosoma cruzi = assay: WHO-TDR: Chagas disease; assay type: functional, organism-based, Homo sapiens; conditions: MRC5
In short: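 Each IC50 reflects antiparasitic potency against intracellular amastigotes of Trypanosoma cruzi Tulahuen CL2 beta-galactosidase strain. These were cultured in MRC-5SV2 human lung fibroblasts and exposed to a 10,000-compound diverse Life Chemicals library screened according to published standard procedures with a reference drug as positive control.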

[2] = system: Trypanosoma brucei brucei; assay: WHO-TDR: Human African Trypanosomiasis (HAT); assay type: functional, organism-based; conditions: Squib-427
In short: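 Screening used a 10,000-compound diverse library supplied by Life Chemicals and filtered for drug-likeness and reactive groups. Whole bloodstream-form parasites of Trypanosoma brucei Squib 427 strain were assayed according to previously published standard procedures, with reference drugs as positive controls. The reported measure is IC50, reflecting antiparasitic potency.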

Leishmania infantum = assay: WHO-TDR: Leishmaniasis; assay type: functional, organism-based, Mus musculus; conditions: Macrophage
In short: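 The screened collection came from Life Chemicals: 10,000 diverse compounds selected after filtering for drug-likeness and reactive groups. Each was tested in a whole-organism assay against Leishmania infantum MHOM/MA(BE)/67 amastigotes inside murine peritoneal macrophages, using previously published standard procedures and a reference drug as positive control. Results are IC50 values for antiparasitic potency.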

Schistosoma mansoni = assay: WHO-TDR: Schistosomiasis; assay type: functional; set-up: concentration or dose not given beside the values
In short: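 Whole-organism screen of a 10,000-compound diverse library from Life Chemicals, filtered for drug-likeness and reactive groups, against larval and/or adult worms of Schistosoma mansoni Puerto Rican strain. The assay followed previously published standard procedures, with a reference drug as positive control. Activity is reported as percent inhibition and as IC50.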

Onchocerca lienalis = assay: WHO-TDR: Onchocerciasis; assay type: functional; set-up: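 at 12.5 µM on microfilariae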
In short: (§1)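 Whole-organism screen of a 10,000-compound diverse library from Life Chemicals, filtered for drug-likeness and reactive groups, against microfilariae of Onchocerca ochengi or Onchocerca lienalis, used as animal-pathogen stand-ins for the human parasite. The assay followed previously published standard procedures, with reference drugs as positive controls. Activity is reported as percent inhibition and as IC50.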

Brugia malayi = assay: WHO-TDR: Lymphatic Filariasis; assay type: functional; set-up: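 tested at 10 µM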
In short: as §1, with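 “Brugia malayi microfilariae.” for “microfilariae of Onchocerca ochengi or Onchocerca lienalis, used as animal-pathogen stand-ins for the human parasite.”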

Row | SMILES | IC50 (Plasmodium falciparum K1) | IC50 [2] | IC50 (Leishmania infantum) | IC50 [1] | IC50 (Trypanosoma cruzi) | % Inhibition (Schistosoma mansoni) | % Inhibition (Onchocerca lienalis) | % Inhibition (Brugia malayi)
1 | COc1ccc(Cl)c2sc(N(CCCN(C)C)C(=O)c3ccco3)nc12 | > 12.9 µg/mL | 4.08 µg/mL (≈ 10.4 µM) | 0.418 µg/mL (≈ 1.06 µM) | 4.17 µg/mL (≈ 10.6 µM) | 1.36 µg/mL (≈ 3.46 µM) | 0% | 0% | 0%
2 | COc1ccc(Cl)c2sc(N(CCCN(C)C)C(=O)c3ccc(Br)s3)nc12 | > 15.8 µg/mL | 5.66 µg/mL (≈ 11.6 µM) | 0.51 µg/mL (≈ 1.04 µM) | 6.71 µg/mL (≈ 13.7 µM) | 1.77 µg/mL (≈ 3.62 µM) | 100% | 0% | 0%
3 | O=C(Cc1ccc(F)cc1)Nc1nc(-c2ccccn2)cs1 | 2.97 µg/mL (≈ 9.49 µM) | 0.308 µg/mL (≈ 0.983 µM) | > 9.4 µg/mL | > 9.4 µg/mL | 0.334 µg/mL (≈ 1.07 µM) | 0% | 23.33% | 0%
4 | Cc1ccc2sc(N(CCN(C)C)C(=O)C3CCN(S(=O)(=O)c4cccs4)CC3)nc2c1C | 3.81 µg/mL (≈ 7.51 µM) | 5.21 µg/mL (≈ 10.3 µM) | > 16.3 µg/mL | 1.94 µg/mL (≈ 3.84 µM) | 0.772 µg/mL (≈ 1.52 µM) | 0% | 16.32% | 0%
5 | O=C(Nc1nc(-c2ccccn2)cs1)C1CCN(S(=O)(=O)c2cccs2)CC1 | > 13 µg/mL | > 13 µg/mL | > 13 µg/mL | > 13 µg/mL | 0.434 µg/mL (≈ 0.999 µM) | 0% | 9.31% | 0%
6 | Cc1ccc2sc(N(Cc3cccnc3)C(=O)CSc3ccccc3)nc2c1C | > 12.6 µg/mL | > 12.6 µg/mL | > 12.6 µg/mL | > 12.6 µg/mL | 0.938 µg/mL (≈ 2.24 µM) | 0% | 0% | 0%
7 | O=C(Nc1ccncc1)c1cccn(Cc2ccc(F)cc2)c1=O | > 9.7 µg/mL | > 9.7 µg/mL | > 9.7 µg/mL | 2.53 µg/mL (≈ 7.83 µM) | 0.45 µg/mL (≈ 1.39 µM) | 0% | -1% | 0%
8 | COC(=O)c1ccccc1N(C)C(=O)c1cc2cccnc2n(C)c1=O | > 10.5 µg/mL | > 10.5 µg/mL | 0.341 µg/mL (≈ 0.971 µM) | > 10.5 µg/mL | > 10.5 µg/mL | 0% | 0% | 0%
9 | Cc1nn(-c2ccc(F)cc2)c2ncc(C(=O)NCc3ccco3)c(Cl)c12 | 8.26 µg/mL (≈ 21.5 µM) | 0.292 µg/mL (≈ 0.759 µM) | 3.74 µg/mL (≈ 9.71 µM) | 1.31 µg/mL (≈ 3.41 µM) | 0.398 µg/mL (≈ 1.03 µM) | 25% | 0% | 0%
10 | Cc1ccc(-c2nnc(NC(=O)c3ccc(S(=O)(=O)N4CCc5ccccc5C4)cc3)o2)cc1C | > 14.7 µg/mL | 10.1 µg/mL (≈ 20.6 µM) | > 14.7 µg/mL | 8.86 µg/mL (≈ 18.1 µM) | 0.538 µg/mL (≈ 1.1 µM) | 0% | 0% | 0%
11 | CCSc1ccccc1C(=O)Nc1nnc(-c2cccs2)o1 | > 9.94 µg/mL | 0.656 µg/mL (≈ 1.98 µM) | 6.77 µg/mL (≈ 20.4 µM) | 5.3 µg/mL (≈ 16 µM) | 0.413 µg/mL (≈ 1.25 µM) | 0% | 20% | 0%
12 | COc1ccc(C)c2sc(N(CCCN(C)C)C(=O)c3ccccc3SC)nc12 | 0.506 µg/mL (≈ 1.18 µM) | 0.432 µg/mL (≈ 1.01 µM) | 4.53 µg/mL (≈ 10.5 µM) | 4.42 µg/mL (≈ 10.3 µM) | 5.29 µg/mL (≈ 12.3 µM) | 0% | 13.3% | 0%
13 | O=C(Nc1ccc2c(c1)N(C(=O)C1CC1)CCC2)c1cccc(C(F)(F)F)c1 | 4.56 µg/mL (≈ 11.7 µM) | 3.69 µg/mL (≈ 9.49 µM) | > 11.7 µg/mL | > 11.7 µg/mL | 0.808 µg/mL (≈ 2.08 µM) | 0% | 13.3% | 0%
14 | COc1ccc(Nc2nc(Nc3ccccc3OC)nc(N3CCOCC3)n2)cc1 | 1.19 µg/mL (≈ 2.91 µM) | 0.422 µg/mL (≈ 1.03 µM) | 4.32 µg/mL (≈ 10.6 µM) | 2.08 µg/mL (≈ 5.1 µM) | 3.98 µg/mL (≈ 9.74 µM) | 0% | 0% | 0%
15 | COc1ccc(Cl)c2sc(NC(=O)c3ccc(Cl)cc3Cl)nc12 | > 11.6 µg/mL | > 11.6 µg/mL | 0.377 µg/mL (≈ 0.972 µM) | 4.96 µg/mL (≈ 12.8 µM) | 3.62 µg/mL (≈ 9.34 µM) | 0% | 0% | 0%
16 | COc1ccc(Cl)c2sc(NC(=O)c3ccc4c(c3)OCCO4)nc12 | > 11.3 µg/mL | 3.57 µg/mL (≈ 9.49 µM) | 0.366 µg/mL (≈ 0.971 µM) | 3.43 µg/mL (≈ 9.09 µM) | 0.702 µg/mL (≈ 1.86 µM) | 0% | 53.4% | 0%

The next lines start with results.

Row | IC50 (Plasmodium falciparum K1) | IC50 [2] | IC50 (Leishmania infantum) | SMILES | IC50 [1] | IC50 (Trypanosoma cruzi) | % Inhibition (Schistosoma mansoni) | % Inhibition (Onchocerca lienalis) | % Inhibition (Brugia malayi)
17 | 10.5 µg/mL (≈ 25.3 µM) | 4.37 µg/mL (≈ 10.6 µM) | 1.98 µg/mL (≈ 4.79 µM) | O=C(/C=C/c1cccs1)N(CCCN1CCOCC1)c1nc2ccccc2s1 | > 13.5 µg/mL | 4.43 µg/mL (≈ 10.7 µM) | 0% | 16.32% | 0%
18 | 11 µg/mL (≈ 24.2 µM) | > 13.6 µg/mL | > 13.6 µg/mL | CCOc1ccc2nc(N(Cc3cccnc3)C(=O)CSc3ccc(F)cc3)sc2c1 | > 13.6 µg/mL | 0.223 µg/mL (≈ 0.492 µM) | 0% | 26.7% | 0%
19 | > 11.9 µg/mL | 3.86 µg/mL (≈ 9.71 µM) | > 11.9 µg/mL | Cc1ccccc1Cn1cc(C(=O)Nc2cccc(Br)c2)ccc1=O | 9.51 µg/mL (≈ 23.9 µM) | 0.553 µg/mL (≈ 1.39 µM) | 0% | 26.7% | 0%
20 | > 11.1 µg/mL | 0.376 µg/mL (≈ 1.01 µM) | 3.6 µg/mL (≈ 9.71 µM) | Cc1nn(-c2ccccc2)c2ncc(C(=O)NCC3CCCO3)c(Cl)c12 (stereo not drawn) | 3.52 µg/mL (≈ 9.49 µM) | 0.392 µg/mL (≈ 1.06 µM) | 0% | 66.7% | 0%
21 | 10.9 µg/mL (≈ 22.9 µM) | > 14.2 µg/mL | 0.461 µg/mL (≈ 0.971 µM) | O=C(Cn1c(S(=O)(=O)Cc2ccccc2)nc2ccccc21)N1CCN(c2ccccc2)CC1 | > 14.2 µg/mL | > 14.2 µg/mL | 0% | 11.35% | 0%
22 | > 10.6 µg/mL | 0.856 µg/mL (≈ 2.43 µM) | > 10.6 µg/mL | CSc1ccccc1-c1nnc(NC(=O)c2ccc(Cl)s2)o1 | > 10.6 µg/mL | 0.416 µg/mL (≈ 1.18 µM) | 0% | 86.4% | 0%
23 | > 12.5 µg/mL | 0.395 µg/mL (≈ 0.948 µM) | 0.405 µg/mL (≈ 0.972 µM) | CCS(=O)(=O)c1cccc(C(=O)Nc2nc3c(s2)CSc2ccccc2-3)c1 | 4 µg/mL (≈ 9.6 µM) | 0.412 µg/mL (≈ 0.989 µM) | 75% | 46.7% | 0%
24 | > 11.4 µg/mL | 6.35 µg/mL (≈ 16.7 µM) | > 11.4 µg/mL | CCCc1cc(=O)n(CC(=O)Nc2ccc(C)cc2)c(-n2nc(C)cc2C)n1 | 10.5 µg/mL (≈ 27.6 µM) | 0.764 µg/mL (≈ 2.01 µM) | 0% | 27.7% | 0%
25 | 3.81 µg/mL (≈ 8.61 µM) | 0.643 µg/mL (≈ 1.45 µM) | > 13.3 µg/mL | CC(=O)c1cccc(Nc2nc(Nc3ccc(F)c(Cl)c3)nc(N3CCOCC3)n2)c1 | 5.32 µg/mL (≈ 12 µM) | 0.465 µg/mL (≈ 1.05 µM) | 25% | 0% | 0%
26 | 1.06 µg/mL (≈ 2.62 µM) | 0.42 µg/mL (≈ 1.03 µM) | 4.3 µg/mL (≈ 10.6 µM) | Cc1cccc(Nc2nc(Nc3ccc4c(c3)OCO4)nc(N3CCOCC3)n2)c1 | 1.82 µg/mL (≈ 4.49 µM) | 2.05 µg/mL (≈ 5.03 µM) | 0% | 0% | 0%
